The results in this text go back to ChEMBL document CHEMBL4376884, “Toward a Rational Design of Polyamine-Based Zinc-Chelating Agents for Cancer Therapies” (J Med Chem, 2020).

The source made the active and inactive calls. No cut-off for these calls is given here.

The nature of test [1]: Metal chelating activity assessed as Zn2+-compound complex formation by measuring stability constant for ZnL in 0.15M NaCl and hydroalcoholic solutions (H2O/EtOH 70:30) at 298.1K by potentiometric titration analysis. The procedure, abridged:
(§1)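 Glass-electrode potentiometric titration with an Ag/AgCl reference in saturated KCl. The electrode was calibrated as an [H+] probe against standardized HCl with CO₂-free NaOH, using Gran's method (pKw 13.73(1)). Range was pH 2.0–11.0, with metal and ligand at 1×10⁻³ to 5×10⁻³ M in 1:1 ratio. At least two curves per compound were merged and fitted with HYPERQUAD.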

The subject of a further test is JeKo-1. Nature of the test: Antiproliferative activity against human JeKo1 cells assessed as reduction in cell viability at 10 uM incubated for 48 hrs by cell titer-glo assay. It counts as functional, cell-based. The procedure, abridged:
(§2)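 Cells plated and treated 24 h later with 10 µM compound for 48 h; viable cells quantified by CellTiter-Glo ATP luminescence. Expressed as percentage of viable cells relative to untreated; mean ± SD of three independent experiments, each in triplicate.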
(In ATP-based viability assays light output follows the ATP content of the culture.)

A short description of test [2]: Metal chelating activity assessed as Zn2+-compound complex formation by measuring stability constant for ZnL(OH) using pre-Zn2+-complexed compound (ZnL) in 0.15M NaCl and hydroalcoholic solutions (H2O/EtOH 70:30) at 298.1K by potentiometric titration analysis. The procedure, abridged:
as §1

Test [3] is described as follows: Metal chelating activity assessed as Zn2+-compound complex formation by measuring stability constant for ZnH2L2 in 0.15M NaCl and hydroalcoholic solutions (H2O/EtOH 70:30) at 298.1K by potentiometric titration analysis. The method in brief: (§3)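 Potentiometric titration at pH 2.0–11.0 with Ag/AgCl reference electrode. Glass electrode calibrated against HCl with CO2-free NaOH by Gran's method (pKw = 13.73). Metal and ligand each at 1×10⁻³ to 5×10⁻³ M, 1:1 molar ratio. At least two titration curves per compound, merged and fitted with HYPERQUAD to give stability constants.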

The test system of the next test is U-87 MG. Nature of the test: Antiproliferative activity against human U87MG cells assessed as reduction in cell viability at 10 uM incubated for 48 hrs by cell titer-glo assay. As to conditions: U-87MG ATCC. It counts as functional, cell-based. The procedure, abridged: as §2
Another test deals with Jurkat. Briefly: Antiproliferative activity against human Jurkat cells assessed as reduction in cell viability at 10 uM incubated for 48 hrs by cell titer-glo assay. It counts as functional, cell-based. The method in brief: as §2
Test [4] relates to LN-229. Nature of the test: Metal chelating activity in human LN229 cells assessed as decrease in intracellular concentration of labile zinc ions by measuring reduction in zinquin-Zn2+ complex formation incubated for 12 hrs followed by incubation with fluorophore-zinquin for 30 mins by spectrofluorometric analysis. It is filed as cell-based. The method in brief:
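LN229 cells were treated 12 h, trypsinized, pelleted and checked by Trypan Blue. Then 6x10⁶ cells in 1 mL PBS were loaded with Zinquin 25 μM for 30 min at 37 °C in the dark. Fluorescence was read at ex 370/em 475 nm with a 400–600 nm scan, normalized to cell number, untreated set to 100; four independent experiments.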

Test [5] can be described thus: Metal chelating activity assessed as Zn2+-compound complex formation by measuring stability constant for ZnL(OH) in 0.15M NaCl and hydroalcoholic solutions (H2O/EtOH 70:30) at 298.1K by potentiometric titration analysis. The method in brief: as §1
Test [6] relates to LN-229. Briefly: Antiproliferative activity against human LN229 cells assessed as reduction in cell viability at 10 uM incubated for 48 hrs by cell titer-glo assay. It counts as functional, cell-based. The procedure, abridged: as §2
Test [7] can be described thus: Metal chelating activity assessed as Zn2+-compound complex formation by measuring stability constant for ZnL(OH)2 in 0.15M NaCl and hydroalcoholic solutions (H2O/EtOH 70:30) at 298.1K by potentiometric titration analysis. The method in brief:
as §1

Test [8] in a line: Metal chelating activity assessed as Zn2+-compound complex formation by measuring stability constant for ZnL(OH)2 using pre-Zn2+-complexed compound (ZnL(OH)) in 0.15M NaCl and hydroalcoholic solutions (H2O/EtOH 70:30) at 298.1K by potentiometric titration analysis. The method in brief:
as §1

A short description of test [9]: Metal chelating activity assessed as Zn2+-compound complex formation by measuring stability constant for ZnL in 0.15M NaCl at 298.1K by potentiometric titration analysis. The procedure, abridged:
as §1

Test [10] is described as follows: Metal chelating activity assessed as Zn2+-compound complex formation by measuring stability constant for ZnL(OH)2 in 0.15M NaCl at 298.1K by potentiometric titration analysis. The method in brief: as §1
A short description of test [11]: Metal chelating activity assessed as Zn2+-compound complex formation by measuring stability constant for ZnL(OH) using pre-Zn2+-complexed compound (ZnL) in 0.15M NaCl at 298.1K by potentiometric titration analysis. The method in brief:
as §1

Test [12] in a line: Metal chelating activity assessed as Zn2+-compound complex formation by measuring stability constant for ZnL(OH)2 using pre-Zn2+-complexed compound (ZnL(OH)) in 0.15M NaCl at 298.1K by potentiometric titration analysis. The procedure, abridged:
as §1

Test [13] in a line: Metal chelating activity assessed as Zn2+-compound complex formation by measuring stability constant for ZnL(OH) in 0.15M NaCl at 298.1K by potentiometric titration analysis. The procedure, abridged: as §1
For the next test, the system named is Fibroblast. Briefly: Cytotoxicity against human Fibroblast assessed as reduction in cell viability incubated for 48 hrs by cell titer-glo assay. It is filed as cell-based. The method in brief: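 Dose-response: cells plated, treated 24 h later for 48 h, then ATP measured by CellTiter-Glo luminescence. IC50 given as mean ± SD from three independent experiments, each in triplicate. Fibroblasts came from individuals. Cells were kept in RPMI or DMEM with 10% heat-inactivated FBS and penicillin/streptomycin at 37 °C, 5% CO2.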

The nature of test [14]: Metal chelating activity assessed as Zn2+-compound complex formation by measuring stability constant for ZnH2L in 0.15M NaCl at 298.1K by potentiometric titration analysis. The method in brief:
as §3

Test [15] is described as follows: Metal chelating activity assessed as Zn2+-compound complex formation by measuring stability constant for ZnH2L using pre-Zn2+-complexed compound (ZnHL) in 0.15M NaCl at 298.1K by potentiometric titration analysis. The method in brief: as §3
Test [16] is described as follows: Metal chelating activity assessed as Zn2+-compound complex formation by measuring stability constant for ZnHL using pre-Zn2+-complexed compound (ZnL) in 0.15M NaCl at 298.1K by potentiometric titration analysis. The method in brief: as §1
Test [17] can be described thus: Metal chelating activity assessed as Zn2+-compound complex formation at physiological pH 7.4 by quantum mechanical studies. The method in brief: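 Zn2+ complexes modelled by DFT, B3LYP, gas phase. Basis set def2-SV(P), with MDF10 Stuttgart-Dresden effective core potential for Zn and Grimme dispersion correction. Vibrational frequencies and zero-point correction computed for each minimum.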

Test [18] is described as follows: Metal chelating activity assessed as Zn2+-compound complex formation by measuring stability constant for ZnHL in 0.15M NaCl at 298.1K by potentiometric titration analysis. The method in brief: as §1
In a further test the test system is PC-3. Briefly: Inhibition of colony formation in human PC3 cells at 30 uM incubated for 4 hrs by crystal violet staining based colony counting method. It counts as functional, cell-based. The procedure, abridged: (§4)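 LN229 and PC3 cells treated for 4 h with compound (10 µM) or with etoposide (30 µM positive control), washed, trypsinized and replated at 3000 cells per 60-mm plate. Colonies grown 7–10 days, fixed and stained with 0.5% crystal violet in 70% ethanol, and counted. Reported as percent of control; four independent experiments, each in duplicate.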

Test [19] relates to LN-229. Nature of the test: Inhibition of colony formation in human LN229 cells at 30 uM incubated for 4 hrs by crystal violet staining based colony counting method. It is filed as functional, cell-based. The method in brief:
as §4

Test [20] concerns DNA. Nature of the test: Induction of DNA damage in human Z138 cells assessed as increase in gammaH2AX phosphorylation at Ser139 residue at 1 uM incubated for 4 hrs by Flow cytometry analysis. It is filed as cell-based. The procedure, abridged: (§5)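 Z-138 and LN229 cells treated 4 h with 10 µM compound or 1 µM doxorubicin. Fixed in 3.7% formaldehyde on ice, permeabilized with 0.2% Triton X, stained with rabbit anti-pS139 H2A.X (1:400) and Alexa 555 secondary, then analysed by flow cytometry. Fold γH2AX fluorescence versus untreated; mean ± SD of three experiments.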
(In general: In flow cytometry, cells or beads pass a laser one at a time.)

Test [21] concerns DNA. Nature of the test: Induction of DNA damage in human LN229 cells assessed as increase in gammaH2AX phosphorylation at Ser139 residue at 1 uM incubated for 4 hrs by Flow cytometry analysis. It is filed as cell-based. The method in brief: as §5

Consider `CN(CCNCc1ccncc1)CCNCc1ccncc1`, for which the log K was 6.57 in test [1]; -9.17 in [2]; 24.3 in test [3]; -2.6 in test [5]; -12.3 in test [7]; -9.68 in test [8]. For the same molecule, the result in the test with JeKo-1, with U-87 MG, in the test with Jurkat, in the test on LN-229 [4] and in the test with LN-229 [6] was inactive.
On to `O=S(=O)(c1cccc2ccccc12)N(CCNCc1ccccn1)CCNCc1ccccn1`, for which the log K in test [9] was 7.53; in test [10], -11.8; in [11], -10; in test [12] it was -10.3; in test [13], -1.48. The result in the test with JeKo-1, in the test with U-87 MG, in the test on Jurkat and in the test on LN-229 [6] was Active. In addition, the result with LN-229 [4] was inactive.
One may read the IC50 as the point on the concentration scale where inhibition reaches its midpoint. Take `c1ccc(CN(CCN(Cc2ccccn2)Cc2ccccn2)Cc2ccccn2)nc1`: the IC50 in the test on Fibroblast came to 6.7 µM.
For `CN(C)c1cccc2c(S(=O)(=O)N(CCNCc3ccccn3)CCNCc3ccccn3)cccc12`, the log K in [9] was 8.38; in test [10], -11.5; in test [14] it was 17.5; in test [11], -9.55; in test [15], 4.5; in [16], 4.61. Besides, the log K in [12] was -10.4; in test [13] it was -1.17; in [18], 13. Further, the result (in the test with JeKo-1; in test [17]; in the test on U-87 MG; in the test with Jurkat; in the test with LN-229 [6]) was Active. In the test on LN-229 [4], the result was inactive.
With `COc1cc([C@@H]2c3cc4c(cc3[C@@H](O[C@@H]3O[C@@H]5CO[C@@H](C)O[C@H]5[C@H](O)[C@H]3O)[C@H]3COC(=O)[C@H]23)OCO4)cc(OC)c1O`, the inhibition entry in the test on PC-3 and in the test with LN-229 [19] was “Active” each time.
As to `c1ccc2cc(CN(CCNCc3ccncc3)CCNCc3ccncc3)ccc2c1`, the log K is 4.72 in test [9]; -12.9 in test [10]; -8.99 in [11]; -8.67 in [12]; -4.22 in test [13]. For the same molecule, the result in the test on JeKo-1, with U-87 MG, with Jurkat, in the test on LN-229 [4] and in the test with LN-229 [6] was inactive. For the same molecule, in test [17], the Activity turned out to be 60.7%.
As for `O=S(=O)(c1cccc2cccnc12)N(CCNCc1ccccn1)CCNCc1ccccn1`, the outcome in the test on JeKo-1, in the test on Jurkat and in the test with LN-229 [6] was Active.
With `O=C(NCCN(CCNC(=O)c1ccccn1)Cc1ccc2ccccc2c1)c1ccccn1`, the outcome in test [17] was Active. Besides, the outcome in the test with LN-229 [4] was inactive.
For `c1cncc(CNCCN(CCNCc2cccnc2)Cc2ccc3ccccc3c2)c1`, the log K was 6.04 in test [9]; -12.1 in test [10]; -8.6 in [11]; -9.54 in [12]; -2.56 in [13]; 14.1 in test [18]. Further, the result in the test on JeKo-1, in the test with U-87 MG, with Jurkat, in the test with LN-229 [4] and with LN-229 [6] was inactive. Further, the Activity in test [17] turned out to be 63.4%.
In the case of `COc1cccc2c1C(=O)c1c(O)c3c(c(O)c1C2=O)C[C@@](O)(C(=O)CO)C[C@@H]3O[C@H]1C[C@H](N)[C@H](O)[C@H](C)O1`, the outcome with DNA [20] and in the test with DNA [21] was Active.
